Assay outcomes as filed in PubChem BioAssay.
An excerpt weighted towards active compounds, which were near 1.9% of everything screened.
PglD DTNB: blocks C. jejuni PglD acetyltransferase activity | purified PglD enzyme, DTNB colorimetric CoA detection | inhibition, % at 12.5 µM | 360,000 compounds, 0.098% hits; in the data active = inhibition above about 16%, passing the limit was not always enough; inconclusive = no clear call, values can overlap the other calls
Cneo AK release: Cryptococcus neoformans lysis via adenylate kinase release; C. neoformans lysis, adenylate kinase release luminescence, 4 h; normalised: neutral wells 0, clomiphene wells 100; lysis activity, % at 15 µM; 360,000 compounds, 0.2% hits;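 active = mean lysis activity across replicates of at least 80%, whatever share of replicates individually reach that level; inactive = mean lysis activity below 80%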
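Material – log-phase Cryptococcus neoformans yeast cells · Input – 5 × 10^6 yeast cells/mL · Medium – fresh YPD growth medium · Doses – single compound concentration per well · Timing – static 4 h at 37 °C with compound, 1 h detection · Detection – adenylate kinase release luminescence · Read-out – signal increase indicating cell lysis · Control set – Clomiphene as positive lysis control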
RAD54 branch: RAD54 (human) branch migration inhibition; RAD54 Holliday junction branch migration, FAM/BHQ fluorescence; inhibition, % at 10.4 µM; 360,000 compounds, 0.14% hits;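 active = mean normalized replicate activity at least 40 and at least half of replicates scoring 40 or more; inconclusive = only one of the two criteria met; inactive = mean below 40 and under half of replicates reaching 40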;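 note: 0% = median of neutral control wells and 100% = median of positive control wells; inhibitors cause a drop in the FAM fluorescence signal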
RAD52 anneal inh: blocks human RAD52 DNA annealing; AID 651710; inhibition, % at 18.7 µM; recombinant RAD52 DNA annealing, FRET fluorescence; 360,000 compounds, 0.46% hits; P43351;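 active = every replicate showing at least 50% inhibition; inconclusive = mean inhibition at least 50% but not in every replicate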
Target sequence (P43351 whole entry, looked up): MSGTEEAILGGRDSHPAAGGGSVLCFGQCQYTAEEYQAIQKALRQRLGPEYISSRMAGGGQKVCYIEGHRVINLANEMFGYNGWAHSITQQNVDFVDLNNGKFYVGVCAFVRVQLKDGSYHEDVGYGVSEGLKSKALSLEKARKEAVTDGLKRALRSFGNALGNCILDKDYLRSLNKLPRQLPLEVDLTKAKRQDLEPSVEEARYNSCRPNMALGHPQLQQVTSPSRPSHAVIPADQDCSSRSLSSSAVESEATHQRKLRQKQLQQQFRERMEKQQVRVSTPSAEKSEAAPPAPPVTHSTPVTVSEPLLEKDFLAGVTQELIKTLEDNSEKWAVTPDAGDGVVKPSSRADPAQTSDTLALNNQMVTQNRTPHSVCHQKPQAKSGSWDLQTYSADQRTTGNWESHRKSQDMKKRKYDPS
Ecoli rRNA inh: inhibits bacterial ribosomal RNA function over humanized ribosomes. AID 720706. E. coli WT GFP vs humanized-ribosome RFP mutants, fluorescence, 24 h; stronger effect = lower value; DMSO median 0, no signal -100. GFP signal change (wild-type ribosome), % (test concentration not listed). 350,000 compounds, 1.6% hits;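 active = significant combined selectivity score with lowered wild-type GFP, culture density cut under 30%, mutant RFP and density less affected; inactive = any of these conditions unmet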
AID977621: growth inhibition of wild-type GFP E. coli, dose response, H69 mutant RFP, cherry-pick; 1,900 tested, under 10 active; shares compounds with Ecoli rRNA inh; activity change, negative = inhibition at 50 µM; AID 977621; E. coli wild-type GFP strain growth, fluorescence, 24 h;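 active = Wild-type ribosome reporter drop at least double the humanized mutant ribosome reporter drop, growth loss under a set limit; inconclusive = no clear call, values can overlap the other calls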;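 note: wild-type GFP and H69 mutant RFP strains grown together 50/50 in each well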
AID977628: E. coli growth inhibition, wild-type GFP versus h24 humanized RFP strain, dose response, h24 mutant RFP vs wild-type GFP, cherry-pick; activity change, negative = inhibition at 50 µM; shares compounds with Ecoli rRNA inh; E. coli WT GFP strain growth, fluorescence, 24 h; 1,900 tested, under 10 active;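 active = compound lowering the normal-ribosome reporter at least twice as much as the humanized-ribosome reporter, growth loss under a set limit; inconclusive = no clear call, values can overlap the other calls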;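 note: wild-type GFP and h24 humanized RFP strains co-cultured 1 to 1 per well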
Numbers without * were called inactive; ? = inconclusive; . = no result shown.

SMILES | PglD DTNB | Cneo AK release | RAD54 branch | RAD52 anneal inh | Ecoli rRNA inh | AID977621 | AID977628
CNC[C@H]1OCCCC[C@H](C)Oc2ccc(NC(=O)Nc3c(C)noc3C)cc2C(=O)N([C@@H](C)CO)C[C@H]1C | . | . | . | . | 4 | . | .
CNC[C@@H]1Oc2ncc(-c3ccc(C)cc3)cc2C(=O)N([C@@H](C)CO)C[C@@H]1C | -3 | -4 | 3 | 18 | 11 | . | .
Cc1ccc(F)cc1NC(=O)Nc1cc(C(C)(C)C)nn1C | 1 | -3 | -3 | 2 | . | . | .
Cc1cc(-c2ccccc2)nc(N/N=C/c2ccc(O)cc2)n1 | -3 | -3 | -2 | -7 | -7 | . | .
CO[C@@H]1CN(C)C(=O)c2ccc(NS(C)(=O)=O)cc2OC[C@@H](C)N(C(=O)C2CCCC2)C[C@@H]1C | . | . | . | -10 | -1 | . | .
CC(=O)Nc1ccc2nc3ccccc3nc2c1 | . | . | . | -10 | -26* | -17 | .
CC(=O)c1ccc(Nc2cc(C)nc3c(C)cccc23)cc1 | 6 | 0 | 2 | -20 | 13 | . | .
COC(=O)c1ccc2nc(-c3ccc(F)cc3)c(Cc3cccc(F)c3)n2c1 | . | . | . | -114 | -24* | -3.1 | -6
Cc1cccc(CN2C(=O)c3ccccc3Sc3ccc(C(=O)NCCN4CCOCC4)cc32)c1 | . | . | . | -36 | -47* | -22 | .
CC(C)NC(=O)N(C)C[C@H]1OCCCC[C@H](C)Oc2ccc(NS(=O)(=O)c3ccccc3)cc2C(=O)N([C@@H](C)CO)C[C@H]1C | -1 | 3 | 1 | 5 | -1 | . | .
CC(C)(C)c1ccc(S(=O)(=O)NCc2ccc(C(=O)NCc3ccccn3)cc2)cc1 | . | . | . | -3 | -26* | -5 | -17
Cc1noc(C)c1NC(=O)Nc1ccc2c(c1)C(=O)N([C@@H](C)CO)C[C@@H](C)[C@H](CN(C)C(=O)Nc1ccc3c(c1)OCO3)OCCCC[C@H](C)O2 | -2 | -1 | 15 | -1 | -2 | 1.3 | ?
O=C(NCc1nc2ccccc2[nH]1)c1ccc(S(=O)(=O)N2CCCC2)cc1 | 3 | 4 | 0 | -38 | -29* | -19 | .
CCOc1ccccc1N1CC(C(=O)Nc2cccc(S(=O)(=O)N3CCCCC3)c2)CC1=O (stereo not given) | 4 | 1 | 10 | -16 | -21* | -21 | ?
Cc1cc2c(nc1C)CCCN2Cc1ccc(Br)cc1 | . | . | . | -17 | 5 | . | .
Cc1ccc2oc(C(=O)N(C)Cc3ccc(C)o3)c(C)c2c1 | 1 | -4 | -4 | -26 | -30* | -5.2 | -3.4
COc1ccc2nc(C)cc(NCCN3CCOCC3)c2c1 | 0 | 2 | 23 | 3 | 8 | . | .
CCOc1ccc(OCc2cccc(C(=O)N3CCCC3)c2)cc1 | 9 | -6 | -10 | 6 | -24 | . | .
COc1ccc(-n2c(COc3cccc(C)c3)n[nH]c2=S)cc1 | -1 | 2 | 0 | 6 | -20* | -6.5 | 0.6
Cc1ccc(Cc2c(-c3cccc(Br)c3)nc3ccc(C)cn23)cc1 | . | . | . | -81 | -27* | 0.33 | -9
Cc1noc(C)c1NC(=O)Nc1cccc2c1O[C@H](CN(C)C(=O)Nc1ccc3c(c1)OCO3)[C@H](C)CN([C@@H](C)CO)C2=O | -1 | -5 | -5 | 7 | 0 | . | .
O=C(CSc1ccc(Cl)cc1)Nc1cccc(NC(=O)c2ccco2)c1 | 3 | 5 | 11 | . | . | . | .
COC(=O)CN1C(=S)N(c2ccc(F)cc2)C(=O)C1CC(=O)Nc1ccc(F)cc1 (stereo not given) | 2 | 7 | 0 | 1 | -24* | 6.4 | -0.9
CC(=O)c1cccc(Nc2c3c(nc4ccccc24)CCC3)c1 | 6 | -2 | 6 | 27 | -19 | . | .
CN(Cc1ccccc1)c1nc(CN2CCOCC2)nc2scc(-c3ccccc3)c12 | -3 | 8 | 2 | . | . | . | .
SMILES | PglD DTNB | Cneo AK release | RAD54 branch | RAD52 anneal inh | Ecoli rRNA inh | AID977621 | AID977628
COc1ccc(OC)c(NC(=O)COC(=O)C2CCN(C(=O)c3ccc(Cl)cc3)CC2)c1 | . | . | . | -14 | -27* | -7.7 | .
Cc1csc(SCc2nc3scc(-c4ccccc4)c3c(=O)[nH]2)n1 | 6 | 2 | -7 | -21 | -24* | 0.6 | -8.5
CCc1ccn2cc(-c3ccc4c(c3)OCO4)nc2c1 | 8 | -9 | 9 | -15 | -26* | -0.58 | .
CCc1cc2c(=O)n(Cc3ccccc3)c(SC3CCOC3=O)nc2s1 (stereo not given) | -2 | 3 | 5 | -6 | -24* | -17 | .
NC(=O)c1ccccc1NC(=O)/C=C/c1ccc(Cl)cc1 | -1 | -3 | 6 | . | . | . | .
C[C@H](CO)N1C[C@H](C)[C@H](CN(C)C(=O)Nc2ccc3c(c2)OCO3)Oc2c(NC(=O)Nc3ccccc3)cccc2C1=O | 4 | -4 | -1 | 8 | -22* | -11 | ?
O=S(=O)(Nc1ccc2nc(C(F)(F)F)[nH]c2c1)c1ccccc1 | -1 | -2 | 11 | . | . | . | .
COc1ccc(-c2nc3ccc(Cl)cn3c2Cc2cccc(F)c2)cc1OC | 3 | 2 | -12 | -72 | -21* | ? | .
CCN(CC)S(=O)(=O)c1cccc(NC(=O)CNc2cccc(S(=O)(=O)N3CCCC3)c2)c1 | -6 | 1 | -5 | -1 | -23* | -24 | .
C[C@@H]1CCCCO[C@H](CN(C)C(=O)CCCN(C)C)[C@@H](C)CN([C@@H](C)CO)C(=O)c2cc(NC(=O)Nc3cccc4ccccc34)ccc2O1 | -4 | 7 | 11 | 43 | -39* | -8.1 | ?
CC(=O)N1CC2(C1)[C@H](c1ccccc1)[C@H](CO)N2C(=O)c1ccncc1 | . | . | . | . | 3 | . | .
C[C@H](CO)N1C[C@H](C)[C@H](CN(C)C(=O)CCCN(C)C)OCCCC[C@H](C)Oc2ccc(NC(=O)Nc3cccc4ccccc34)cc2C1=O | 2 | 6 | 10 | 32 | -1 | -7.2 | ?
COc1ccc2c3c([nH]c2c1)[C@H](CO)N(CC1CCOCC1)CC31CN(C(=O)C2CC2)C1 | . | . | . | -73 | 3 | . | .
O=C(O)CC(CC(=O)Nc1ccc2ccccc2n1)c1ccccc1 (stereo not given) | . | . | . | -3 | -20* | -3.8 | -1.7
COC(=O)C1CCCCN1C(=O)c1cc(COc2cccc3cccnc23)on1 (stereo not given) | 4 | -1 | -17 | -16 | -3 | . | .
COCc1c(C#N)c(NCCc2ccc(F)cc2)nc(C)c1[N+](=O)[O-] | . | . | . | -12 | -17* | -13 | -12
O=C(NCCN1CCNCC1)c1ccccc1O | -7 | 0 | -8 | -18 | . | . | .
O=C(COC(=O)c1cccc(S(=O)(=O)N2CCCCC2)c1)NCc1cccc(Cl)c1 | 0 | -1 | 12 | -3 | -15* | . | 2.4
COC(=O)c1sccc1NC(=O)CNC(=O)c1ccccc1 | . | . | . | -24 | -23* | -15 | -14
Cc1ccc(NC(=O)NC2=NN(c3ccccc3)C(=O)/C2=C2/CCCN2C)cc1 | 4 | -1 | -6 | -18 | 10 | . | .
Cc1cc(C)n2nc(C(=O)OCC(=O)Nc3ccc(Cl)cc3)nc2n1 | 5 | -1 | 0 | -59 | 12 | . | .
